Measurements taken from ChEMBL document CHEMBL1146735, “Synthesis and biological activity of macrocyclic taxane analogues” (Bioorg Med Chem Lett, 2004).

Tests used:
[1] = Compound was evaluated for the ratio of IC50 of A2780/tub cell line to that of IC50 of A2780 cell line; assay type: functional
Method in brief: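 Resistance ratio: IC50 in the A2780/tub line divided by the IC50 in parental A2780.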

[2] = Compound was evaluated for the median survival time of compound treated mice to that of median survival time of the control mice at a dose of 200 mg/kg/injection; assay type: functional
Method in brief: (§1)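 Balb/c × DBA/2 F1 hybrid mice implanted intraperitoneally with a 2% (w/v) brei of M109 lung carcinoma. Treatment was by intraperitoneal injection on days 5 and 8 post-implant. Survival was followed daily to about 75–90 days, with an untreated control group in each experiment. %T/C = median survival of treated mice / median survival of controls × 100.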

[3] = system: HCT-116; experiment: In vitro cytotoxicity against the paclitaxel sensitive human colon carcinoma cell line HCT116; assay type: functional, cell-based
Method in brief: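 HCT116 cells exposed to compound for 72 h. Viability read by MTS assay and IC50 derived from it.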

[4] = species on record: Homo sapiens; experiment: Compound was evaluated for the inhibition of tubulin polymerization; assay type: functional
Method in brief: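 Tubulin polymerization followed by optical density. The value is the compound concentration giving a change of 0.01 OD/h, divided by the corresponding concentration of paclitaxel.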

[5] = Compound was evaluated for the ratio of HCT/mdr cell line to that of IC50 of HCT116 cell line; assay type: functional, HCT-116
Method in brief: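 Resistance ratio: IC50 in the HCT116/mdr line divided by the IC50 in parental HCT116.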

[6] = system: A2780; experiment: In vitro cytotoxicity against the paclitaxel sensitive […]; assay type: functional, cell-based; conditions: Homo sapiens
[7] = Compound was evaluated for the median survival time of compound treated mice to that of median survival time of the control mice at a dose of 120 mg/kg/injection
[8] = Compound was evaluated for the median survival time of compound treated mice to that of median survival time of the control mice at a dose of 100 mg/kg/injection; assay type: functional; method in brief: as §1

SMILES | R/S ratio [1] | T/C [2] | IC50 [3] | Tubulin [4] | R/S ratio [5] | IC50 [6] | T/C [7] | T/C [8]
CC(=O)O[C@H]1[C@@H]2CO[C@@H]2[C@@H]2OCOCCOCO[C@H]3C(=O)[C@@]2(C)[C@@H]1[C@H](OC(=O)c1ccccc1)[C@]1(O)C[C@H](OC(=O)[C@H](O)[C@@H](NC(=O)c2ccccc2)c2ccccc2)C(C)=C3C1(C)C | 15 | 174% | 3 nM | 1.49 | 10 | 2.6 nM | – | –
CC(=O)O[C@H]1[C@@H]2CO[C@@H]2[C@@H]2OCOCC(C)(C)COCO[C@H]3C(=O)[C@@]2(C)[C@@H]1[C@H](OC(=O)c1ccccc1)[C@]1(O)C[C@H](OC(=O)[C@H](O)[C@@H](NC(=O)c2ccccc2)c2ccccc2)C(C)=C3C1(C)C | 23 | – | 17.2 nM | 2.87 | 11 | 18 nM | 118% | –
CC(=O)O[C@H]1[C@@H]2CO[C@@H]2[C@@H]2OCOCCOCO[C@H]3C(=O)[C@@]2(C)[C@@H]1[C@H](OC(=O)c1ccccc1)[C@]1(O)C[C@H](OC(=O)[C@H](O)[C@@H](NC(=O)OC(C)(C)C)c2ccccc2)C(C)=C3C1(C)C | 6 | – | 0.8 nM | 0.67 | 12 | 18.5 nM | – | 190%
CC(=O)O[C@H]1[C@@H]2CO[C@@H]2[C@@H]2OCOCCOC(=O)O[C@H]3C(=O)[C@@]2(C)[C@@H]1[C@H](OC(=O)c1ccccc1)[C@]1(O)C[C@H](OC(=O)[C@H](O)[C@@H](NC(=O)c2ccccc2)c2ccccc2)C(C)=C3C1(C)C | 32 | – | 1.9 nM | 0.73 | 31 | 2.1 nM | – | –
